≈ marks a conversion by molar mass, not a printed value.
Legend:
[1] = system: Staphylococcus epidermidis; test: Antibacterial activity against methicillin-susceptible coagulase-negative Staphylococcus epidermidis 051 after 9 passages by agar dilution method; type: functional
Procedure, shortened: (§1)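 Daily serial passage for up to 50 days at 35°C for 24 h in 1 ml MHB. […] Each transfer used 10 µl from the tube nearest the MIC (1–2 dilutions below) with the same turbidity as the drug-free control. […] MICs were measured by agar dilution, with changes given as log2 steps.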

[2] = system: Staphylococcus epidermidis; test: Antibacterial activity against methicillin-susceptible coagulase-negative Staphylococcus epidermidis 057 after 9 passages by agar dilution method; type: functional; procedure, shortened: as §1
[3] = system: Staphylococcus epidermidis; test: Antibacterial activity against methicillin-resistant coagulase-negative Staphylococcus epidermidis 197 after 12 passages by agar dilution method; type: functional; procedure, shortened: as §1
[4] = system: Staphylococcus epidermidis; test: Antibacterial activity against methicillin-resistant, vancomycin-intermediate coagulase-negative Staphylococcus epidermidis 225 after 11 passages by agar dilution method; type: functional; procedure, shortened: as §1
[5] = system: Staphylococcus epidermidis; test: Antibacterial activity against methicillin-resistant, Linezolid non-susceptible coagulase-negative Staphylococcus epidermidis 345 after 9 passages by agar dilution method; type: functional; procedure, shortened: as §1
Staphylococcus aureus [6] = test: Antibacterial activity against methicillin-susceptible Staphylococcus aureus by agar dilution method; type: functional
Procedure, shortened: (§2)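 Agar dilution on Mueller-Hinton agar per CLSI guidelines. S. aureus ATCC 29213 and E. faecalis ATCC 29212 were run with each set, and test MICs were accepted only when the control strains fell within acceptable ranges.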

Staphylococcus aureus [7] = test: Antibacterial activity against methicillin-resistant Staphylococcus aureus by agar dilution method; type: functional; procedure, shortened: as §2
Staphylococcus aureus [8] = test: Antibacterial activity against Tmp-susceptible Staphylococcus aureus by agar dilution method; type: functional
Procedure, shortened: (§3)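 MICs by agar dilution on Mueller-Hinton agar following CLSI guidelines. S. aureus ATCC 29213 and E. faecalis ATCC 29212 were run as quality controls with each set, and test-strain MICs were kept only if control MICs fell within acceptable ranges.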

Staphylococcus aureus [9] = test: Antibacterial activity against Tmp-resistant Staphylococcus aureus by agar dilution method; type: functional; procedure, shortened: as §3
Staphylococcus aureus [10] = test: Antibacterial activity against Tmp-susceptible coagulase-negative Staphylococcus aureus by agar dilution method; type: functional; procedure, shortened: as §3
Staphylococcus aureus [11] = test: Antibacterial activity against methicillin-susceptible Staphylococcus aureus ATCC 29213 by broth macrodilution method; type: functional; conditions: ATCC29213
Staphylococcus aureus [12] = test: Antibacterial activity against methicillin-susceptible Staphylococcus aureus 505 by broth macrodilution method; type: functional
Staphylococcus aureus [13] = test: Antibacterial activity against methicillin-resistant Staphylococcus aureus ATCC 43300 by broth macrodilution method; type: functional; conditions: ATCC43300
Staphylococcus aureus [14] = test: Antibacterial activity against methicillin-resistant Staphylococcus aureus 145 by broth macrodilution method; type: functional
Staphylococcus aureus [15] = test: Antibacterial activity against methicillin-resistant Staphylococcus aureus 507 by broth macrodilution method; type: functional
Staphylococcus aureus [16] = test: Antibacterial activity against vancomycin-resistant Staphylococcus aureus VRS1 by broth macrodilution method; type: functional
Procedure, shortened: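 Michigan VRSA strain, one of 12 staphylococci later used in time-kill studies. MIC was determined by broth macrodilution and reported in μg/ml.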

[17] = system: Staphylococcus epidermidis; test: Antibacterial activity against methicillin-susceptible coagulase-negative Staphylococcus epidermidis 051 by broth macrodilution method; type: functional
[18] = system: Staphylococcus epidermidis; test: Antibacterial activity against methicillin-susceptible coagulase-negative Staphylococcus epidermidis 057 by broth macrodilution method; type: functional
[19] = system: Staphylococcus epidermidis; test: Antibacterial activity against methicillin-resistant coagulase-negative Staphylococcus epidermidis 074 by broth macrodilution method; type: functional
[20] = system: Staphylococcus epidermidis; test: Antibacterial activity against methicillin-resistant coagulase-negative Staphylococcus epidermidis 197 by broth macrodilution method; type: functional
[21] = system: Staphylococcus epidermidis; test: Antibacterial activity against methicillin-resistant coagulase-negative Staphylococcus epidermidis 225 by broth macrodilution method; type: functional
[22] = system: Staphylococcus epidermidis; test: Antibacterial activity against methicillin-resistant coagulase-negative Staphylococcus epidermidis 345 by broth macrodilution method; type: functional
Staphylococcus aureus [23] = test: Antibacterial activity against methicillin-susceptible Staphylococcus aureus ATCC 29213 after 9 passages by agar dilution method; type: functional; conditions: ATCC29213; procedure, shortened: as §1
Staphylococcus aureus [24] = test: Antibacterial activity against methicillin-susceptible, vancomycin-intermediate Staphylococcus aureus 505 by broth macrodilution method; type: functional
Staphylococcus aureus [25] = test: Antibacterial activity against methicillin-susceptible, vancomycin-intermediate Staphylococcus aureus 505 after 9 passages by agar dilution method; type: functional; procedure, shortened: as §1
Staphylococcus aureus [26] = test: Antibacterial activity against methicillin-resistant Staphylococcus aureus ATCC 43300 after 9 passages by agar dilution method; type: functional; conditions: ATCC43300
Procedure, shortened: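 Serial passage under drug. Inoculum was ~1 × 10^6 CFU/ml from overnight MHA growth, in 1 ml MHB at 35°C for 24 h. Drug ranged from 4 log2 steps above to 3 log2 steps below the MIC. […] MIC change is given as log2 steps.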

Staphylococcus aureus [27] = test: Antibacterial activity against methicillin-resistant Staphylococcus aureus 145 after 10 passages by agar dilution method; type: functional
Staphylococcus aureus [28] = test: Antibacterial activity against methicillin-resistant and vancomycin-resistant Staphylococcus aureus VRS1 by agar dilution method; type: functional; procedure, shortened: as §2
[29] = system: Staphylococcus epidermidis; test: Antibacterial activity against methicillin-resistant, Linezolid non-susceptible coagulase-negative Staphylococcus epidermidis 345 by agar dilution method; type: functional
[30] = system: Staphylococcus epidermidis; test: Antibacterial activity against methicillin-resistant, vancomycin-intermediate coagulase-negative Staphylococcus epidermidis 225 by agar dilution method; type: functional; procedure, shortened: as §2
[31] = system: coagulase-negative staphylococci; test: Antibacterial activity against Tmp-resistant coagulase-negative staphylococci by agar dilution method
[32] = system: coagulase-negative staphylococci; test: Antibacterial activity against Tmp-susceptible coagulase-negative staphylococci by agar dilution method
[33] = system: coagulase-negative staphylococci; test: Antibacterial activity against methicillin-resistant coagulase-negative staphylococci by agar dilution method
[34] = system: coagulase-negative staphylococci; test: Antibacterial activity against methicillin-susceptible coagulase-negative staphylococci by agar dilution method
[35] = system: Staphylococcus epidermidis; test: Antibacterial activity against methicillin-resistant, vancomycin-intermediate coagulase-negative Staphylococcus epidermidis 225 after 50 passages by agar dilution method; type: functional; procedure, shortened: as §1
Staphylococcus aureus [36] = test: Antibacterial activity against methicillin-susceptible, vancomycin-intermediate Staphylococcus aureus 505 after 50 passages by agar dilution method; type: functional; procedure, shortened: as §1

## CO[C@H]1/C=C/O[C@@]2(C)Oc3c(C)c(O)c4c(O)c(c(/C=N/N5CCN(C)CC5)c(O)c4c3C2=O)NC(=O)/C(C)=C\C=C\[C@H](C)[C@H](O)[C@@H](C)[C@@H](O)[C@@H](C)[C@H](OC(C)=O)[C@@H]1C [RIFAMPIN]
[1]
  MIC: > 128 µg/mL
[2]
  MIC: > 128 µg/mL
[3]
  MIC: > 128 µg/mL
[4]
  MIC: > 128 µg/mL
[5]
  MIC: > 128 µg/mL
Staphylococcus aureus [6]
  MIC50: 0.008 µg/mL (≈ 0.00972 µM)
  MIC90: 0.016 µg/mL (≈ 0.0194 µM)
Staphylococcus aureus [7]
  MIC50: 0.016 µg/mL (≈ 0.0194 µM)
  MIC90: 0.016 µg/mL (≈ 0.0194 µM)
Staphylococcus aureus [8]
  MIC50: 0.016 µg/mL (≈ 0.0194 µM)
  MIC90: 0.016 µg/mL (≈ 0.0194 µM)
Staphylococcus aureus [9]
  MIC50: 0.008 µg/mL (≈ 0.00972 µM)
  MIC90: > 16 µg/mL
Staphylococcus aureus [10]
  MIC: ≤ 0.004 µg/mL
Staphylococcus aureus [11]
  MIC: 0.008 µg/mL (≈ 0.00972 µM)
Staphylococcus aureus [12]
  MIC: 0.03 µg/mL (≈ 0.0365 µM)
Staphylococcus aureus [13]
  MIC: 0.004 µg/mL (≈ 0.00486 µM)
Staphylococcus aureus [14]
  MIC: 0.008 µg/mL (≈ 0.00972 µM)
Staphylococcus aureus [15]
  MIC: 4 µg/mL (≈ 4.86 µM)
Staphylococcus aureus [16]
  MIC: > 128 µg/mL
[17]
  MIC: 0.016 µg/mL (≈ 0.0194 µM)
[18]
  MIC: 0.03 µg/mL (≈ 0.0365 µM)
[19]
  MIC: 0.03 µg/mL (≈ 0.0365 µM)
[20]
  MIC: 0.03 µg/mL (≈ 0.0365 µM)
[21]
  MIC: 0.03 µg/mL (≈ 0.0365 µM)
[22]
  MIC: 0.016 µg/mL (≈ 0.0194 µM)
Staphylococcus aureus [23]
  MIC: > 128 µg/mL
Staphylococcus aureus [24]
  MIC: 0.016 µg/mL (≈ 0.0194 µM)
Staphylococcus aureus [25]
  MIC: > 128 µg/mL
Staphylococcus aureus [26]
  MIC: > 128 µg/mL
Staphylococcus aureus [27]
  MIC: > 128 µg/mL
Staphylococcus aureus [28]
  MIC: > 32 µg/mL
[29]
  MIC: 0.008 µg/mL (≈ 0.00972 µM)
[30]
  MIC: 0.016 µg/mL (≈ 0.0194 µM)
[31]
  MIC50: 0.008 µg/mL (≈ 0.00972 µM)
  MIC90: > 16 µg/mL
[32]
  MIC50: 0.008 µg/mL (≈ 0.00972 µM)
  MIC90: 0.016 µg/mL (≈ 0.0194 µM)
[33]
  MIC50: 0.008 µg/mL (≈ 0.00972 µM)
  MIC90: 2 µg/mL (≈ 2.43 µM)
[34]
  MIC: ≤ 0.004 µg/mL
  MIC90: 0.016 µg/mL (≈ 0.0194 µM)

## CN[C@H](CC(C)C)C(=O)N[C@H]1C(=O)N[C@@H](CC(N)=O)C(=O)N[C@H]2C(=O)N[C@H]3C(=O)N[C@H](C(=O)N[C@H](C(=O)O)c4cc(O)cc(O)c4-c4cc3ccc4O)[C@H](O)c3ccc(c(Cl)c3)Oc3cc2cc(c3O[C@@H]2O[C@H](CO)[C@@H](O)[C@H](O)[C@H]2O[C@H]2C[C@](C)(N)[C@H](O)[C@H](C)O2)Oc2ccc(cc2Cl)[C@H]1O [VANCOMYCIN]
[35]
  MIC: 16 µg/mL (≈ 11 µM)
Staphylococcus aureus [6]
  MIC50: 1 µg/mL (≈ 0.69 µM)
  MIC90: 2 µg/mL (≈ 1.38 µM)
Staphylococcus aureus [7]
  MIC50: 1 µg/mL (≈ 0.69 µM)
  MIC90: 2 µg/mL (≈ 1.38 µM)
Staphylococcus aureus [8]
  MIC50: 1 µg/mL (≈ 0.69 µM)
  MIC90: 2 µg/mL (≈ 1.38 µM)
Staphylococcus aureus [9]
  MIC50: 1 µg/mL (≈ 0.69 µM)
  MIC90: 4 µg/mL (≈ 2.76 µM)
Staphylococcus aureus [16]
  MIC: > 256 µg/mL
[21]
  MIC: 8 µg/mL (≈ 5.52 µM)
Staphylococcus aureus [36]
  MIC: 8 µg/mL (≈ 5.52 µM)
Staphylococcus aureus [28]
  MIC: > 32 µg/mL
[30]
  MIC: 8 µg/mL (≈ 5.52 µM)
[31]
  MIC50: 2 µg/mL (≈ 1.38 µM)
  MIC90: 2 µg/mL (≈ 1.38 µM)
[32]
  MIC50: 1 µg/mL (≈ 0.69 µM)
  MIC90: 2 µg/mL (≈ 1.38 µM)
[33]
  MIC50: 2 µg/mL (≈ 1.38 µM)
  MIC90: 2 µg/mL (≈ 1.38 µM)
[34]
  MIC90: 2 µg/mL (≈ 1.38 µM)

From ChEMBL document CHEMBL1649147, “Antistaphylococcal activity of dihydrophthalazine antifolates, a family of novel antibacterial drugs” (2009)
